Source: ChEMBL document CHEMBL2157989, “Synthesis and biological evaluation of antibody conjugates of phosphate prodrugs of cytotoxic DNA alkylators for the targeted treatment of cancer” (J Med Chem, 2012)
Calls of active or inactive are those of the source. The calls are words filed in the database; no cut-off is given here.

Tests used:
[1] = Prodrug activation assessed as enzyme-mediated compound dephosphorylation in presence of porcine kidney alkaline phosphatase P4439 at pH 7.4 by HPLC; settings: pig, isolated protein
[2] = Solubility in DMF at 1.5 mg sonicated for 45 mins followed by centrifugation for 45 mins by UV/Vis spectroscopy; assay type: physicochemical; settings: 0.75 h
Method in brief: (§1)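 Solid compound (~1.5 mg) in the stated solvent was sonicated 45 min, then centrifuged at 1400g for 45 min. The supernatant concentration was read by UV/vis at 340 nm, using ε = 41500 M⁻¹ cm⁻¹ for the free phenols and 34500 M⁻¹ cm⁻¹ for the phosphate prodrugs (pH 7.0 values).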

[3] = Prodrug activation assessed as enzyme-mediated compound dephosphorylation in presence of bovine kidney alkaline phosphatase P4653 at pH 7.4 by HPLC; settings: cattle, isolated protein
[4] = Solubility in methanol at 1.5 mg sonicated for 45 mins followed by centrifugation for 45 mins by UV/Vis spectroscopy; assay type: physicochemical; settings: 0.75 h; method in brief: as §1
[5] = Prodrug activation assessed as enzyme-mediated compound dephosphorylation in presence of wheat germ acid phosphatase Sigma P3627 at pH 7.4 by HPLC; settings: isolated protein
[6] = Prodrug activation assessed as enzyme-mediated compound dephosphorylation in presence of human placenta alkaline phosphatase from P3895 at pH 7.4 by HPLC; settings: isolated protein
[7] = Solubility in dichloromethane at 1.5 mg sonicated for 45 mins followed by centrifugation for 45 mins by UV/Vis spectroscopy; assay type: physicochemical; settings: 0.75 h
[8] = Solubility in water containing 5% THF at 1.5 mg sonicated for 45 mins followed by centrifugation for 45 mins by UV/Vis spectroscopy; assay type: physicochemical; settings: 0.75 h
[9] = Solubility in water containing 5% acetone at 1.5 mg sonicated for 45 mins followed by centrifugation for 45 mins by UV/Vis spectroscopy; assay type: physicochemical; settings: 0.75 h
[10] = Stability of the compound in 5 % DMA assessed as cyclopropyl ring formation incubated for 1 yr at room temperature at pH 7 by HPLC analysis; assay type: physicochemical; settings: buffer, pH 7, 8766 h
Method in brief: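 Phosphate prodrug is stored for one year at room temperature in phosphate buffer containing 5% DMA at pH ~7. Conversion to the ring-closed cyclopropyl form is monitored by HPLC.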

[11] = Solubility in hexane at 1.5 mg sonicated for 45 mins followed by centrifugation for 45 mins by UV/Vis spectroscopy; assay type: physicochemical; settings: 0.75 h; method in brief: as §1
[12] = Prodrug activation assessed as enzyme-mediated compound dephosphorylation in presence of human semen prostatic acid phosphatase P1649 at pH 7.4 by HPLC; settings: isolated protein
[13] = Prodrug activation assessed as enzyme-mediated compound dephosphorylation in presence of calf intestine mucosa alkaline phosphatase P79390 at pH 7.4 by HPLC; settings: cattle, isolated protein
[14] = Prodrug activation assessed as enzyme-mediated compound dephosphorylation in presence of rabbit intestine alkaline phosphatase P2256 at pH 7.4 by HPLC; settings: isolated protein
[15] = Prodrug activation assessed as enzyme-mediated compound dephosphorylation in presence of bovine semen prostatic acid phosphatase P3147 at pH 7.4 by HPLC; settings: cattle, isolated protein
[16] = Solubility in water containing 5% DMF at 1.5 mg sonicated for 45 mins followed by centrifugation for 45 mins by UV/Vis spectroscopy; assay type: physicochemical; settings: 0.75 h
[17] = Prodrug activation assessed as enzyme-mediated compound dephosphorylation in presence of bovine alkaline phosphatase P8361 at pH 7.4 by HPLC; settings: cattle, isolated protein
[18] = Prodrug activation assessed as enzyme-mediated compound dephosphorylation in presence of canine intestine alkaline phosphatase P8639 at pH 7.4 by HPLC; settings: dog, isolated protein
[19] = Solubility in DMA at 1.5 mg sonicated for 45 mins followed by centrifugation for 45 mins by UV/Vis spectroscopy; assay type: physicochemical; settings: 0.75 h; method in brief: as §1
[20] = Solubility in water at 1.5 mg sonicated for 45 mins followed by centrifugation for 45 mins by UV/Vis spectroscopy; assay type: physicochemical; settings: 0.75 h; method in brief: as §1
[21] = Solubility in DMSO at 1.5 mg sonicated for 45 mins followed by centrifugation for 45 mins by UV/Vis spectroscopy; assay type: physicochemical; settings: 0.75 h; method in brief: as §1
[22] = Prodrug activation assessed as enzyme-mediated compound dephosphorylation in presence of bovine intestinal mucosa alkaline phosphatase P7640 at pH 7.4 by HPLC; settings: cattle, isolated protein
[23] = Prodrug activation assessed as enzyme-mediated compound dephosphorylation in presence of bovine liver alkaline phosphatase P7034 at pH 7.4 by HPLC; settings: cattle, isolated protein
[24] = Solubility in water containing 5% DMA at 1.5 mg sonicated for 45 mins followed by centrifugation for 45 mins by UV/Vis spectroscopy; assay type: physicochemical; settings: 0.75 h
[25] = Solubility in water containing 5% DMSO at 1.5 mg sonicated for 45 mins followed by centrifugation for 45 mins by UV/Vis spectroscopy; assay type: physicochemical; settings: 0.75 h
[26] = Prodrug activation assessed as enzyme-mediated compound dephosphorylation in presence of porcine intestine mucosa alkaline phosphatase P4002 at pH 7.4 by HPLC; settings: pig, isolated protein
[27] = Solubility in ethanol at 1.5 mg sonicated for 45 mins followed by centrifugation for 45 mins by UV/Vis spectroscopy; assay type: physicochemical; settings: 0.75 h; method in brief: as §1
[28] = Prodrug activation assessed as enzyme-mediated compound dephosphorylation in presence of calf intestine alkaline phosphatase P7923 at pH 7.4 by HPLC; settings: cattle, isolated protein
Ramos [29] = assay: Antitumor activity against human Ramos cells xenografted in CB17 SCID mouse assessed as reduction in tumor growth rate at 75 ug/kg, iv dosed as qdx5 regime starting 7 days post xenograft; assay type: functional, organism-based
Method in brief: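 Female CB 17 SCID mice, five weeks old, were given Ramos cells subcutaneously under the right shoulder (5 × 10⁶ cells/mouse in 0.1 mL serum-free medium). Tumors grew 7 days to about 100 mm³. Mice were randomized, six per group. Dosing was 75 μg/kg (drug basis) qd ×5, given intravenously, with phosphate-buffered saline as vehicle control. Tumors were measured in three dimensions twice weekly, with volume = ½(l×w×h); body weight was also taken twice weekly.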

[30] = Solubility in toluene at 1.5 mg sonicated for 45 mins followed by centrifugation for 45 mins by UV/Vis spectroscopy; assay type: physicochemical; settings: 0.75 h; method in brief: as §1
[31] = Solubility in ethyl acetate at 1.5 mg sonicated for 45 mins followed by centrifugation for 45 mins by UV/Vis spectroscopy; assay type: physicochemical; settings: 0.75 h; method in brief: as §1
[32] = Solubility in chloroform at 1.5 mg sonicated for 45 mins followed by centrifugation for 45 mins by UV/Vis spectroscopy; assay type: physicochemical; settings: 0.75 h; method in brief: as §1
[33] = Solubility in water containing 5% dioxane at 1.5 mg sonicated for 45 mins followed by centrifugation for 45 mins by UV/Vis spectroscopy; assay type: physicochemical; settings: 0.75 h
[34] = Cytotoxicity against human NAMALWA cells assessed as cell survival after 72 hrs by clonogenic assay; assay type: functional, cell-based; settings: NAMALVA
Method in brief: (§2)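 Cells were kept in RPMI 1640 with 10% heat-inactivated FBS at 37 °C and 6% CO₂. They were plated at 1000–5000 cells/well and exposed to 0–3 nM test agent for 72 h. Medium was then replaced and colonies grew for 7–10 days in total after plating. Colonies were fixed and stained with 0.2% crystal violet in 10% formalin/PBS, then counted. Surviving fraction = colonies in treated wells / colonies in control wells; IC₅₀ was taken from this.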

Ramos [35] = assay: Cytotoxicity against human Ramos cells assessed as cell survival after 72 hrs by clonogenic assay; assay type: functional, cell-based; method in brief: as §2
HL-60 = assay: Cytotoxicity against human HL60 cells assessed as cell survival after 72 hrs by clonogenic assay; assay type: functional, cell-based; settings: HL-60, 72 h; method in brief: as §2

In the case of `CC(C)(S)CCC(=O)Nc1ccc2[nH]c(C(=O)Nc3ccc4[nH]c(C(=O)N5C[C@@H](CCl)c6c5cc(OP(=O)(O)O)c5ccccc65)cc4c3)cc2c1`, the Drug metabolism [1] is reported as “Active”, the solubility [2] is reported as “soluble” and the Drug metabolism [3] is reported as “Active”. For the same compound, the solubility [4] was “Insoluble”, the Drug metabolism [5] was “Active” and the Drug metabolism [6] was “Active”. The solubility [7] was “Insoluble”, the solubility [8] was “soluble” and the solubility [9] was “soluble”. For the same compound, the Drug degradation [10] was 3%, the solubility [11] was “Insoluble” and the Drug metabolism [12] was “Active”. The Drug metabolism [13] was “Active”, the Drug metabolism [14] was “Active” and the Drug metabolism [15] was “Active”. For the same compound, the solubility [16] was “soluble”, the Drug metabolism [17] was “Active” and the Drug metabolism [18] was “Active”. For the same compound, the solubility [19] was “soluble”, the solubility [20] was “Insoluble” and the solubility [21] was “soluble”. The Drug metabolism [22] was “Active”, the Drug metabolism [23] was “Active” and the solubility [24] was “soluble”. The solubility [25] was “soluble”, the Drug metabolism [26] was “Active” and the solubility [27] was “Insoluble”. For the same compound, the Drug metabolism [28] was “Active”, the Activity (Ramos [29]) was “inactive” and the solubility [30] was “Insoluble”. For the same compound, the solubility [31] was “Insoluble”, the solubility [32] was “Insoluble” and the solubility [33] was “soluble”.

For `CC(=O)SCCC(=O)Nc1ccc2[nH]c(C(=O)Nc3ccc4[nH]c(C(=O)N5C[C@@H](CCl)c6c5cc(O)c5ccccc65)cc4c3)cc2c1`, the solubility [2] was “soluble”, the solubility [4] was “Insoluble” and the solubility [7] was “Insoluble”. For the same compound, the solubility [11] was “Insoluble”, the IC50 [34] was 0.02 nM and the IC50 (Ramos [35]) was 0.047 nM. For the same compound, the solubility [19] was “soluble”, the solubility [20] was “Insoluble” and the solubility [21] was “soluble”. For the same compound, the solubility [27] was “Insoluble”, the IC50 (HL-60) was 0.045 nM and the solubility [30] was “Insoluble”. For the same compound, the solubility [31] was “Insoluble” and the solubility [32] was “Insoluble”.

Work on `O=C(Nc1ccc2[nH]c(C(=O)N3C[C@@H](CCl)c4c3cc(O)c3ccccc43)cc2c1)c1cc2cc([N+](=O)[O-])ccc2[nH]1` yielded an IC50 [34] of 0.005 nM and an IC50 (HL-60) of 0.007 nM.

With `O=C(CCSSc1ccccn1)Nc1ccc2[nH]c(C(=O)Nc3ccc4[nH]c(C(=O)N5C[C@@H](CCl)c6c5cc(O)c5ccccc65)cc4c3)cc2c1` the solubility [2] was “soluble”, the solubility [4] was “Insoluble” and the solubility [7] was “Insoluble”. The solubility [11] was “Insoluble”, the IC50 [34] was 0.09 nM and the IC50 (Ramos [35]) was 0.05 nM. The solubility [19] was “soluble”, the solubility [20] was “Insoluble” and the solubility [21] was “soluble”. For the same compound, the solubility [27] was “Insoluble”, the IC50 (HL-60) was 0.05 nM and the solubility [30] was “Insoluble”. For the same compound, the solubility [31] was “Insoluble” and the solubility [32] was “Insoluble”.

For `O=C(CCS)Nc1ccc2[nH]c(C(=O)Nc3ccc4[nH]c(C(=O)N5C[C@@H](CCl)c6c5cc(OP(=O)(O)O)c5ccccc65)cc4c3)cc2c1`, the Drug metabolism [1] was “Active”, the solubility [2] was “soluble” and the Drug metabolism [3] was “Active”. The solubility [4] was “Insoluble”, the Drug metabolism [5] was “Active” and the Drug metabolism [6] was “Active”. The solubility [7] was “Insoluble”, the solubility [8] was “soluble” and the solubility [9] was “soluble”. For the same compound, the Drug degradation [10] was 3%, the solubility [11] was “Insoluble” and the Drug metabolism [12] was “Active”. For the same compound, the Drug metabolism [13] was “Active”, the Drug metabolism [14] was “Active” and the Drug metabolism [15] was “Active”. For the same compound, the solubility [16] was “soluble”, the Drug metabolism [17] was “Active” and the Drug metabolism [18] was “Active”. The solubility [19] was “soluble”, the solubility [20] was “Insoluble” and the solubility [21] was “soluble”. The Drug metabolism [22] was “Active”, the Drug metabolism [23] was “Active” and the solubility [24] was “soluble”. For the same compound, the solubility [25] was “soluble”, the Drug metabolism [26] was “Active” and the solubility [27] was “Insoluble”. For the same compound, the Drug metabolism [28] was “Active”, the Activity (Ramos [29]) was “inactive” and the solubility [30] was “Insoluble”. For the same compound, the solubility [31] was “Insoluble”, the solubility [32] was “Insoluble” and the solubility [33] was “soluble”.

For `CSSCCC(=O)Nc1ccc2[nH]c(C(=O)Nc3ccc4[nH]c(C(=O)N5C[C@H]6CC67C5=CC(=O)c5ccccc57)cc4c3)cc2c1` (stereo partly specified), the IC50 [34] was 0.012 nM, the IC50 (Ramos [35]) was 0.015 nM and the IC50 (HL-60) was 0.012 nM.

Work on `Nc1ccc2[nH]c(C(=O)Nc3ccc4[nH]c(C(=O)N5C[C@@H](CCl)c6c5cc(O)c5ccccc65)cc4c3)cc2c1` yielded an IC50 [34] of 0.005 nM and an IC50 (HL-60) of 0.03 nM.
